Measurements pooled from the literature.
Protocols differ between the studies behind these lines.
Target: Dual serine/threonine and tyrosine protein kinase (DSTYK, Homo sapiens, UniProt Q6XUX3)
Residues used in one study (Q6XUX3 1-929): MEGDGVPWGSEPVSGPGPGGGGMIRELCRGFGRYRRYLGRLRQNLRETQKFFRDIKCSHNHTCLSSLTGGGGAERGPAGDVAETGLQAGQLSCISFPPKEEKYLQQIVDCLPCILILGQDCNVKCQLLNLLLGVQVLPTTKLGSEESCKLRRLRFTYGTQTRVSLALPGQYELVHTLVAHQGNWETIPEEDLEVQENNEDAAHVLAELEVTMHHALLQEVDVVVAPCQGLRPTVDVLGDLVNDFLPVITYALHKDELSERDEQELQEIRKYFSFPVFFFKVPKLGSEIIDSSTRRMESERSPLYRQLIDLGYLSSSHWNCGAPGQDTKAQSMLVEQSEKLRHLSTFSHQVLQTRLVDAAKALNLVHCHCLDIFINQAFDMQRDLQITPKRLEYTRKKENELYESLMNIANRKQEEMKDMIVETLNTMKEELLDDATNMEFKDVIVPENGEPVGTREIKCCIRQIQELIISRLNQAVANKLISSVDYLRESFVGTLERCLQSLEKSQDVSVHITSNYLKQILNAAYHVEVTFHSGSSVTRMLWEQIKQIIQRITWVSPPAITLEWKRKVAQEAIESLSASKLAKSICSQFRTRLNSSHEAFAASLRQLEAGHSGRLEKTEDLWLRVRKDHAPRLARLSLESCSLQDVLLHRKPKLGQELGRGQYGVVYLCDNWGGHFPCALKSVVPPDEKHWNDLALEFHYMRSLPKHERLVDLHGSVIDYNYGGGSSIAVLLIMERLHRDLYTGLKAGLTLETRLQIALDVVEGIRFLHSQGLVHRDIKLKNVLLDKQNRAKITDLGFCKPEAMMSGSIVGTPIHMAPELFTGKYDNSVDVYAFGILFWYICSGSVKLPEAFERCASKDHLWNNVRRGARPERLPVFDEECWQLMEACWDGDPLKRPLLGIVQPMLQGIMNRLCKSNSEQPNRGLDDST

SMILES | read-out | technique | concentration | remaining binding [%]
N[C@@H]1CCN(c2nccc(-c3cnn4ncccc34)n2)C1 | binding | – | 1 µM | 100
O=C(NCc1ncc(C(F)(F)F)cc1Cl)c1ccc2c(c1)C1(CCS(=O)(=O)CC1)[C@@H](C1CC1)N2S(=O)(=O)c1ccc(F)cc1 | cell-free assay | competition with immobilised ligand | 1 µM | 78
O=C(NCCCN1CCOCC1)c1ccc(Nc2ncc(Cl)c(-c3ccc(Cl)s3)n2)cc1 | binding | competition with immobilised ligand | 1 µM | 89
CCc1ccccc1C(=O)Nc1n[nH]c2c(C)c(F)c(C3C(C#N)=C(C)N(C)C(C)=C3C#N)cc12 | cell-free assay | competition with immobilised ligand | 1 µM | 95
CN(C)c1nccc(-c2cnc3ncccn23)n1 | binding | – | 1 µM | 78
O=C(NCC1CCOCC1)c1n[nH]cc1NC(=O)c1c(F)cccc1F | binding | competition with immobilised ligand | 1 µM | 86
CN(C)c1nccc(-c2cnn3ncccc23)n1 | binding | – | 1 µM | 96
Cc1cnc(Nc2ccc(C(=O)N3CCC(N4CCCC4)CC3)cc2)nc1-c1cc2ccccc2s1 | binding | competition with immobilised ligand | 1 µM | 22
COc1cnc(Nc2cccc(S(N)(=O)=O)c2)nc1N1CCN(c2ccccc2)CC1 | binding | competition with immobilised ligand | 1 µM | 100
C[C@H]1CCN(c2nccc(-c3cnn4ncccc34)n2)C1 | binding | – | 1 µM | 94
C[C@@H](c1ccc(-n2cnc3c(N)ncnc32)cc1)N1CCc2nn(C)c(Cc3ccccc3)c2C1=O | binding | competition with immobilised ligand | 0.1 µM | 58
O=C(c1ccc(Nc2ncc(Cl)c(-c3cc4ccccc4s3)n2)cc1)N1CCC(N2CCCC2)CC1 | binding | competition with immobilised ligand | 1 µM | 32
NS(=O)(=O)c1cc(NC(=O)Cc2ccccc2)ccc1Oc1cccc(Cl)c1 | cell-free assay | competition with immobilised ligand | 1 µM | 83
CC1CCCN1c1nccc(-c2cnn3ncccc23)n1 (stereo not shown) | binding | – | 1 µM | 100
COc1cnc(Nc2cccc(S(N)(=O)=O)c2)nc1N1CCN(c2ccccc2)C(=O)C1 | binding | competition with immobilised ligand | 1 µM | 89
CN(C)c1ncnc(-c2ccc3nc(Nc4cc(CN5CCN(C(=O)CC(F)(F)F)CC5)ccn4)[nH]c3c2)c1Cl | cell-free assay | competition with immobilised ligand | 1 µM | 95
c1cncc(-c2cccc(Nc3nccc(NC4CCCCC4)n3)c2)c1 | binding | competition with immobilised ligand | 10 µM | 75
CCN1CCN(Cc2ccc(C(=O)Nc3ccc(C)c(Oc4ccc5c(c4)CC(=O)N5)c3)cc2C(F)(F)F)CC1 | binding | competition with immobilised ligand | 1 µM | 100
CN(C)C(=O)Cn1cc(-c2nc(C3(c4ccc(-c5cnc(N)nc5)cc4)CC3)no2)cn1 | cell-free assay | competition with immobilised ligand | 1 µM | 94
CN(c1nccc(-c2cnn3ncccc23)n1)C1CC1 | binding | – | 1 µM | 98
O=C(N1CCS(=O)(=O)CC1)N1C[C@H](c2ccc(OC(F)(F)F)cc2)C[C@H](c2nc(C3CC3)no2)C1 | cell-free assay | competition with immobilised ligand | 1 µM | 100
Nc1ncc2c(n1)-c1c([nH]c3ccc(C#CC4CC4)cc13)CCCC2 | binding | competition with immobilised ligand | 1 µM | 19
